Screens as filed in PubChem BioAssay.
DENV2 CPE = inhibitors of DENV2 cytopathic effect, primary screen, cell-based, plate reader, single concentration. CPE inhibition, % at 9.99 µM. DENV2-infected cells, cytopathic effect rescue. 1.7% of 350,000 active; in the data active = CPE inhibition above about 20%, passing the limit was not always enough; inconclusive = no clear call, values can overlap the other calls; tested in BHK-21 cells
AF4-AF9 inh = inhibitors of AF4 peptide binding to AF9, primary screen, biochemical, AlphaScreen, biotin-AF4 peptide, FLAG-AF9, single point. Protein AF-9 (Homo sapiens), P42568. inhibition, % at 10 µM. 0.47% of 350,000 active. AID 651704, 2012;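 active = every replicate reaching a set inhibition limit, whatever the replicate mean, cut at about 25% in these data; inconclusive = mean inhibition reaches that limit but some replicates miss it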
SIRT5 block = SIRT5 desuccinylase inhibitors, primary screen, biochemical, fluorescence imaging, single point, set 5; 1.1% of 330,000 active; Purified SirT5, succinyl-peptide AMC, trypsin-coupled fluorescence; inhibition, % at 15 µM; AID 652115, 2013; NAD-dependent protein deacylase sirtuin-5, mitochondrial (Homo sapiens), Q9NXA8; in the data active = inhibition above about 15%; inconclusive = no clear call, values can overlap the other calls
Target sequence (Q9NXA8 whole entry, looked up): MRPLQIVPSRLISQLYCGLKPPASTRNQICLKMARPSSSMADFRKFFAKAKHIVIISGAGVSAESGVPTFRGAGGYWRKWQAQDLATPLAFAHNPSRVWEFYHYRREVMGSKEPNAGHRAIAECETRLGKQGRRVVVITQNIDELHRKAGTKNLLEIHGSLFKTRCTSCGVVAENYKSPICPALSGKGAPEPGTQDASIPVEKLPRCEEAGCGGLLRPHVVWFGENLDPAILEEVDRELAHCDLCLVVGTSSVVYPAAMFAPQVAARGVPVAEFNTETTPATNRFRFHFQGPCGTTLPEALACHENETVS
CaV13 FRET inh = Disruptors of the CACNA1D IQ motif to Ca2+-dependent inactivation inhibitor domain association, primary screening, Förster resonance energy transfer in intact living …; HEK cells, CFP/YFP FRET ICDI-IQ, plate reader, 10 min; percent FRET-ratio fall versus neutral wells; inhibition, % at 12.3 µM; 0.098% of 340,000 active; AID 743397;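 active = mean replicate inhibition of at least 30% and at least 1% of replicates passing that level; inconclusive = only one of the two criteria is met; inactive = neither criterion is met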
S100A4 inh HTS = inhibitors of S100A4-myosin IIA peptide binding, primary screen, biochemical, fluorescence polarization, TAMRA-MyoIIA peptide; AID 652163, 2013; inhibition, % at 10.7 µM; 0.14% of 360,000 active; Protein S100-A4 (Homo sapiens), P26447;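 active = mean inhibition of at least 70% across replicates, with every replicate also reaching that level; inconclusive = mean inhibition reaches 70% but some replicates fall short; inactive = mean inhibition below 70%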
Target sequence (P26447 whole entry, looked up): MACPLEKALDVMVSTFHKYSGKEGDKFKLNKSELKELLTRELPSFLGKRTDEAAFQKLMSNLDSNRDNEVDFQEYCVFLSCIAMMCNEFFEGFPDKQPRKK
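Test system – S100A4 monomer (human) · Compound – single-point compound testing · Schedule – 5 min incubation before reading · Probe or stimulus – TAMRA-labelled myosin IIA heavy-chain peptide probe, 5 nM · Benchmarks – neutral control DMSO, positive control TFP · Medium – Calcium-containing HEPES buffer, pH 7.2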
Large screens that a line does not name were inactive; ! = not confirmed by another sample. An excerpt weighted towards active compounds, which were near 2.7% of everything screened.

C[C@@H]1CN([C@@H](C)CO)C(=O)c2cc(NS(=O)(=O)c3ccc(Cl)cc3)ccc2O[C@@H](C)CCCCO[C@@H]1CN(C)C(=O)CCCN(C)C	DENV2 CPE 20 (no result: CaV13 FRET inh)
C[C@H]1CN([C@@H](C)CO)S(=O)(=O)c2ccc(C3=CCCCC3)cc2O[C@H]1CN(C)Cc1ccccc1	S100A4 inh HTS 100 (no result: CaV13 FRET inh)
CCS(=O)(=O)c1ccc(N=Nc2ccc(O)c3ncccc23)c(OC)c1	AF4-AF9 inh inconclusive
Nc1c(C(=O)OCC(=O)NCc2ccccc2)[nH]c(=O)[nH]c1=O	AF4-AF9 inh 38
CCC(=O)Nc1cccc(-c2nc3ccccc3o2)c1	none (no result: DENV2 CPE, AF4-AF9 inh, SIRT5 block, S100A4 inh HTS)
C[C@@H]1CN([C@H](C)CO)C(=O)Cc2cc(NS(=O)(=O)c3ccc(Cl)cc3)ccc2O[C@H]1CN(C)Cc1ccc(C(=O)Nc2ccccc2N)cc1	DENV2 CPE 71.2 (no result: CaV13 FRET inh)
O=[N+]([O-])c1ccc(O)c(/C=N/Nc2nc3ccccc3[nH]2)c1	AF4-AF9 inh 32
C[C@@H]1CN([C@@H](C)CO)C(=O)Cc2cc(NC(=O)Cn3cnnn3)ccc2O[C@@H]1CN(C)Cc1ccc(C(=O)O)cc1	none (no result: CaV13 FRET inh)
Cc1noc(C)c1NC(=O)Nc1ccc2c(c1)C(=O)N([C@H](C)CO)C[C@@H](C)[C@@H](CN(C)C(=O)Nc1ccccc1)OCCCC[C@@H](C)O2	DENV2 CPE 23 (no result: CaV13 FRET inh)
CNC12CCc3cc(OC)c(OC)c(c31)-c1cc3c(cc1C2)OCO3 (configuration not stated)	none (no result: AF4-AF9 inh, SIRT5 block, CaV13 FRET inh)
O=C(O)Cc1c[nH]c2ccccc12	none (no result: SIRT5 block, CaV13 FRET inh)
COc1ccc(CCNC(=O)CSc2cn(Cc3ccccc3)c3ccccc23)cc1OC	none
COCC(=O)Nc1ccc2c(c1)[C@@H]1C[C@@H](CC(=O)NCc3ccc4c(c3)OCO4)O[C@@H](CO)[C@@H]1O2	none (no result: CaV13 FRET inh)
COCC(=O)NC[C@@H]1[C@@H](c2ccc(C3=CCCC3)cc2)[C@@H](CO)N1C(=O)C1CC1	DENV2 CPE 25 (no result: CaV13 FRET inh)
CCCCCCN1C[C@@H](O)[C@H](n2cc(COC(=O)c3ccccc3)nn2)C[C@@H]1c1ccc(C)cc1	SIRT5 block 24
CNC[C@H]1Oc2ccc(NC(=O)C3CC3)cc2CC(=O)N([C@H](C)CO)C[C@@H]1C	none (no result: DENV2 CPE, SIRT5 block, CaV13 FRET inh, S100A4 inh HTS)
Cc1cc(=O)c2ccccc2[nH]1	none (no result: DENV2 CPE, AF4-AF9 inh, SIRT5 block, S100A4 inh HTS)
Nc1c2c(nc3ccccc13)CCCC2	DENV2 CPE inconclusive
COCC(=O)Nc1ccc2c(c1)OC[C@@H](C)N(Cc1cncnc1)C[C@@H](C)[C@H](OC)CN(C)C2=O	DENV2 CPE 22 (no result: AF4-AF9 inh, CaV13 FRET inh)
COc1ccc(-c2ccccc2[C@@H]2[C@H](C#N)N(C(=O)C3CC3)[C@H]2CO)cc1	DENV2 CPE 45.0 (no result: CaV13 FRET inh)
O=C(CN1CCN(c2ncc(C(F)(F)F)cc2Cl)CC1)N1CCN(c2ncc(C(F)(F)F)cc2Cl)CC1	none (no result: DENV2 CPE, AF4-AF9 inh)
O=S(=O)(Nc1ccccc1)c1ccc2c(c1)CCO2	AF4-AF9 inh 48
C[C@@H]1CCCCO[C@@H](CN(C)C(=O)Cc2ccccc2)[C@H](C)CN([C@@H](C)CO)C(=O)c2cc(NC(=O)Cc3ccccc3)ccc2O1	S100A4 inh HTS 126 (no result: CaV13 FRET inh)
O=C(C1=C[C@H](c2ccc3c(c2)OCO3)C[C@H](OCc2ccc(CO)cc2)O1)N1CCN(Cc2ccc3c(c2)OCO3)CC1	DENV2 CPE 59!
Cc1cccc(S(=O)(=O)N[C@H]2CC[C@@H](CCn3cc(-c4ccccn4)nn3)O[C@@H]2CO)c1	none (no result: CaV13 FRET inh)
COc1ccccc1NC(=S)N1CCN(c2ccccn2)CC1	none (no result: DENV2 CPE, AF4-AF9 inh, SIRT5 block, S100A4 inh HTS)
COCC#Cc1ccc([C@H]2[C@H](CO)N3CCCCN(S(=O)(=O)c4ccc(OC)cc4)C[C@@H]23)cc1	DENV2 CPE 62 (no result: CaV13 FRET inh)
Nc1ccc(C(=O)Nc2ccc3c(O)cc(S(=O)(=O)O)cc3c2)cc1	SIRT5 block 65.8
CN1CCC(=O)N([C@H](COc2ccccc2)Cc2ccccc2)CC1	DENV2 CPE 20
C[C@H]1CN([C@@H](C)CO)S(=O)(=O)c2ccc(C3=CCCCC3)cc2O[C@H]1CN(C)C(=O)Cc1ccncc1	none (no result: CaV13 FRET inh)
